From PMC3409840 (ACS medicinal chemistry letters, 2012)

How the values were obtained:
[1] = Solubility under the NF-κB reporter assay conditions; assay type: physicochemical; settings: 50 µM screen
DU-145 = test: Cellular cytotoxicity by Alamar Blue staining, DU-145; assay type: cell-based, human; settings: for IC50 against DU-145 relative to reported IC50 of cryptocaryone: fold higher than cryptocaryone
p65 [2] = test: Western blot of p65 in nuclear lysate of NF-κB-induced DU-145 cells; assay type: cell-based, human
Procedure, shortened: (§1)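 Cells were dosed with test compound at 100 μM or 25 μM, or with DMSO vehicle, and the NF-κB pathway was then induced with TNF-α. Controls were noninduced and TNF-α-induced cells, both given vehicle.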

p65 [3] = test: Western blot of p65 in nuclear lysate of NF-κB-induced CCRF-CEM cells; assay type: cell-based, human
Procedure, shortened: as §1

IL-8 = test: Secreted IL-8 protein by ELISA in TNF-α-induced DU-145 cells; assay type: cell-based, human
Procedure, shortened: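 DU-145 cells dosed with DMSO vehicle or test compound (100 μM and 33 μM), followed by TNF-α induction of the NF-κB pathway. Non-induced and induced vehicle controls were included. Secreted IL-8 protein in the cell medium was quantified by ELISA.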

[4] = NMR-based thiol reactivity assay with cysteamine; settings: two molar equivalents of cysteamine, DMSO-d6/D2O PBS, 1H NMR
NF-κB = NF-κB luciferase reporter assay in A549 cells induced with TNF-α; assay type: cell-based, human
Procedure, shortened: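 A549 lung cancer cells carrying a stably transfected luciferase reporter behind six consensus NF-κB binding-site repeats. Cells induced with TNF-α and treated with test compound at 100, 50 and 10 μM (preliminary screen at 50 μM). Non-induced and TNF-α-induced wells serve as controls. Read-out is luciferase signal. Cell viability was checked in parallel under identical conditions.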

IL-8 mRNA = test: Semi-quantitative RT-PCR of IL-8 mRNA in TNF-α-induced DU-145 cells; assay type: cell-based, human; settings: 33 µM, lowest concentration tested
Procedure, shortened: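 DU-145 cells given DMSO vehicle or test compound (100 μM and 33 μM), then induced with TNF-α, alongside non-induced and induced controls. IL-8 mRNA was assessed by semiquantitative (traditional) RT-PCR, with GAPDH mRNA amplified as the reference transcript.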

CCRF-CEM = test: Cellular cytotoxicity by Alamar Blue staining, CCRF-CEM; assay type: cell-based, human; settings: 48-hr cytotoxicity assay, mean ± SD
Vero = test: Cellular cytotoxicity by Alamar Blue staining, Vero; assay type: cell-based, African green monkey; settings: mean ± SD
RWPE-1 = test: Cellular cytotoxicity by Alamar Blue staining, RWPE-1; assay type: cell-based, human; settings: mean ± SD
IκBα = settings: 16 µM; cited from earlier work

CO[C@@]12C=C(Br)C(=O)C[C@@H]1/C(=C(/OC(C)=O)c1ccccc1)CC2 (racemic) [Compound 4]
solubility under the assay conditions [1]: poorly soluble under the assay conditions

CC(=O)O/C(=C1\CO[C@]2(C)C=CC(=O)C[C@H]12)c1ccccc1 (racemic) [Compound 10]
IC50 against DU-145 relative to reported IC50 of cryptocaryone (DU-145): approximately 15 fold | inhibition of nuclear translocation of p65 (p65 [2]; 25 µM): Partial inhibition of p65 nuclear translocation | inhibition of nuclear translocation of p65 (p65 [2]; 100 µM): completely inhibited nuclear translocation of p65 | inhibition of nuclear translocation of p65 (p65 [3]; 25 µM): Partial inhibition of p65 nuclear translocation | inhibition of nuclear translocation of p65 (p65 [3]; 100 µM): completely inhibited nuclear translocation of p65 | secreted IL-8 levels (IL-8; 33 µM): 3,480 pg/mL | time to disappearance of vinyl proton doublets after cysteamine addition [4]: ≤ 5 min

CC(=O)O/C(C)=C1\CO[C@]2(c3ccccc3)C=CC(=O)C[C@H]12 (racemic) [Compound 11]
enhancement in potency compared with racemic 11 (NF-κB; 50 µM): 2 fold | IC50 against DU-145 relative to reported IC50 of cryptocaryone (DU-145): approximately 15 fold | inhibition of nuclear translocation of p65 (p65 [2]; 25 µM): Partial inhibition of p65 nuclear translocation | inhibition of nuclear translocation of p65 (p65 [2]; 100 µM): completely inhibited nuclear translocation of p65 | inhibition of nuclear translocation of p65 (p65 [3]; 25 µM): Partial inhibition of p65 nuclear translocation | inhibition of nuclear translocation of p65 (p65 [3]; 100 µM): completely inhibited nuclear translocation of p65 | secreted IL-8 levels (IL-8; 33 µM): 2,970 pg/mL | effect on IL-8 protein levels (in words) (IL-8; highest concentration tested (100 µM)): depleted IL-8 protein levels to nearly undetectable levels | IL-8 mRNA production (in words) (IL-8 mRNA): visibly lower levels than that of 10

CC(=O)O/C(=C1\CO[C@]2(C)CCC(=O)C[C@H]12)c1ccccc1 (racemic) [Compound 12]
decrease in potency compared to 11 (NF-κB; 100 µM): ~ 4 fold | reduction of NF-κB activity (NF-κB; 100 µM, highest concentration tested): 24% | IC50 CCRF-CEM (CCRF-CEM): no appreciable toxicity | IC50 DU-145 (DU-145; 48-hr cytotoxicity assay, Alamar Blue, mean ± SD): no appreciable toxicity | IC50 Vero (Vero): no appreciable toxicity | IC50 RWPE-1 (RWPE-1): no appreciable toxicity | secreted IL-8 levels (IL-8; 100 µM): 4,900 pg/mL

O=C1C[C@@H]2/C(=C(O)\C=C\c3ccccc3)C(=O)C=C[C@@H]2O1 [cryptocaryone]
inhibition of IκBα degradation (in words) (IκBα): inhibit the degradation of IκBα
